In brackets after ≈: the same amount, converted by molar mass.
Experiments:
Assay type in all cases: functional
[1] = system: Enterococcus faecium; assay: In vitro antibacterial activity against Streptococcus faecium ATCC 8043
How it was run: (§1)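 Twofold agar dilution in brain-heart infusion agar, test range 200 to 0.005 µg/mL, made from a 2000 µg/mL stock. Organisms grown overnight in BHI broth at 36 °C. About 10⁴ organisms inoculated per plate, then incubated 18 h at 36 °C. MIC taken as the lowest concentration giving no visible growth.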

[2] = system: Klebsiella pneumoniae; assay: In vitro antibacterial activity against Klebsiella pneumoniae 8045; how it was run: as §1
[3] = system: Staphylococcus aureus; assay: In vitro antibacterial activity against Staphylococcus aureus ATCC 6538P; how it was run: as §1
[4] = system: Staphylococcus epidermidis; assay: In vitro antibacterial activity against Staphylococcus epidermidis 3519; how it was run: as §1
[5] = system: Klebsiella aerogenes; assay: In vitro antibacterial activity against Enterobacter aerogenes ATCC 13048; how it was run: as §1
[6] = system: Staphylococcus aureus; assay: In vitro antibacterial activity against Staphylococcus aureus CMX 686B; how it was run: as §1
[7] = system: Acinetobacter sp.; assay: In vitro antibacterial activity against Acinetobacter species CMX669; how it was run: as §1
[8] = system: Escherichia coli; assay: In vitro antibacterial activity against Escherichia coli Juhl; how it was run: as §1
[9] = system: Streptococcus pyogenes; assay: In vitro antibacterial activity against Streptococcus pyogenes 930; how it was run: as §1
[10] = system: Pseudomonas aeruginosa; assay: compound was evaluated in vitro for the antibacterial activity against Pseudomonas aeruginosa 5007; how it was run: as §1
[11] = system: Pseudomonas aeruginosa; assay: In vitro antibacterial activity against Pseudomonas aeruginosa K799/WT; how it was run: as §1
[12] = system: Pseudomonas aeruginosa; assay: In vitro antibacterial activity against Pseudomonas aeruginosa 5007; how it was run: as §1
[13] = system: Mus musculus; assay: In vivo dose(po) inhibiting systemic infections caused by Staphylococcus aureus NCTC 10649 in mice.
How it was run: (§2)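 CF-1 female mice, about 20 g. Infected ip with 0.5 mL of an 18-h BHI culture diluted in 5% hog gastric mucin to 100× LD₅₀. LD₅₀ set by 10-fold dilutions (Reed–Muench, day 6). Compound given in water or dilute NaOH, sc or po, total dose split at 1 and 5 h post-infection. At least 3 dose levels, 10 mice each. Deaths followed 6 days. ED₅₀ from day-6 cumulative mortality by trimmed Logit, with 95% confidence limits.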

[14] = system: Mus musculus; assay: In vivo dose(po) inhibiting systemic infections caused by Pseudomonas aeruginosa 5007 in mice.; how it was run: as §2
[15] = system: Mus musculus; assay: In vivo antibacterial activity against systemic infection caused by Staphylococcus aureus NCTC 10649 in mice.; how it was run: as §2
[16] = system: Mus musculus; assay: In vivo dose(sc) inhibiting systemic infections caused by Staphylococcus aureus NCTC 10649 in mice.; how it was run: as §2
[17] = system: Mus musculus; assay: In vivo antibacterial activity against systemic infection caused by Pseudomonas aeruginosa 5007 in mice.; how it was run: as §2
[18] = system: Mus musculus; assay: In vivo dose(sc) inhibiting systemic infections caused by Pseudomonas aeruginosa 5007 in mice.; how it was run: as §2
[19] = system: Mus musculus; assay: In vivo antibacterial activity against systemic infection caused by Escherichia coli Juhl in mice.; how it was run: as §2
[20] = system: Mus musculus; assay: In vivo dose(sc) inhibiting systemic infections caused by Escherichia coli Juhl in mice.; how it was run: as §2
[21] = system: Mus musculus; assay: In vivo dose(po) inhibiting systemic infections caused by Escherichia coli Juhl in mice.; how it was run: as §2

SMILES	MIC [1]	MIC [2]	MIC [3]	MIC [4]	MIC [5]	MIC [6]	MIC [7]	MIC [8]	MIC [9]	MIC [11]	MIC [12]	ED50 [13]	ED50 [14]	MIC [15]	ED50 [16]	MIC [17]	ED50 [18]	other results
CN1CCN(c2nc3c(cc2F)c(=O)c(C(=O)O)cn3-c2ccc(F)cc2)CC1	3.1 µg/mL (≈ 7.74 µM)	0.1 µg/mL (≈ 0.25 µM)	0.2 µg/mL (≈ 0.5 µM)	0.39 µg/mL (≈ 0.974 µM)	0.2 µg/mL (≈ 0.5 µM)	0.2 µg/mL (≈ 0.5 µM)	0.2 µg/mL (≈ 0.5 µM)	0.2 µg/mL (≈ 0.5 µM)	3.1 µg/mL (≈ 7.74 µM)	1.56 µg/mL (≈ 3.9 µM)	–	–	–	–	–	–	–	MIC [10]: 1.56 µg/mL (≈ 3.9 µM)
O=C(O)c1cn(-c2ccccc2)c2nc(N3CCNCC3)c(F)cc2c1=O	50 µg/mL (≈ 136 µM)	0.1 µg/mL (≈ 0.271 µM)	1.56 µg/mL (≈ 4.23 µM)	1.56 µg/mL (≈ 4.23 µM)	0.39 µg/mL (≈ 1.06 µM)	1.56 µg/mL (≈ 4.23 µM)	1.56 µg/mL (≈ 4.23 µM)	0.2 µg/mL (≈ 0.543 µM)	6.2 µg/mL (≈ 16.8 µM)	1.56 µg/mL (≈ 4.23 µM)	1.56 µg/mL (≈ 4.23 µM)	–	–	–	–	–	–	–
O=C(O)c1cn(-c2ccc(F)cc2F)c2nc(N3CCNCC3)c(F)cc2c1=O	0.78 µg/mL (≈ 1.93 µM)	0.05 µg/mL (≈ 0.124 µM)	0.2 µg/mL (≈ 0.495 µM)	0.39 µg/mL (≈ 0.965 µM)	0.2 µg/mL (≈ 0.495 µM)	0.2 µg/mL (≈ 0.495 µM)	0.39 µg/mL (≈ 0.965 µM)	0.05 µg/mL (≈ 0.124 µM)	0.78 µg/mL (≈ 1.93 µM)	0.39 µg/mL (≈ 0.965 µM)	0.39 µg/mL (≈ 0.965 µM)	2.4 mg/kg	7 mg/kg	0.12 µg/mL (≈ 0.297 µM)	0.6 mg/kg	0.39 µg/mL (≈ 0.965 µM)	4.6 mg/kg	–
O=C(O)c1cn(-c2ccc(F)cc2)c2nc(N3CCNCC3)c(F)cc2c1=O	3.1 µg/mL (≈ 8.02 µM)	0.1 µg/mL (≈ 0.259 µM)	0.39 µg/mL (≈ 1.01 µM)	0.78 µg/mL (≈ 2.02 µM)	0.1 µg/mL (≈ 0.259 µM)	0.39 µg/mL (≈ 1.01 µM)	0.39 µg/mL (≈ 1.01 µM)	0.05 µg/mL (≈ 0.129 µM)	1.56 µg/mL (≈ 4.04 µM)	0.39 µg/mL (≈ 1.01 µM)	–	7.5 mg/kg	19.9 mg/kg	0.25 µg/mL (≈ 0.647 µM)	1.6 mg/kg	0.39 µg/mL (≈ 1.01 µM)	6.9 mg/kg	MIC [19]: 0.05 µg/mL (≈ 0.129 µM); ED50 [20]: 1 mg/kg; ED50 [21]: 2.8 mg/kg; MIC [10]: 0.39 µg/mL (≈ 1.01 µM)
CN1CCN(c2nc3c(cc2F)c(=O)c(C(=O)O)cn3-c2ccc(F)cc2F)CC1	1.56 µg/mL (≈ 3.73 µM)	0.39 µg/mL (≈ 0.932 µM)	0.2 µg/mL (≈ 0.478 µM)	0.39 µg/mL (≈ 0.932 µM)	0.39 µg/mL (≈ 0.932 µM)	0.2 µg/mL (≈ 0.478 µM)	0.39 µg/mL (≈ 0.932 µM)	0.39 µg/mL (≈ 0.932 µM)	1.56 µg/mL (≈ 3.73 µM)	3.1 µg/mL (≈ 7.41 µM)	3.1 µg/mL (≈ 7.41 µM)	–	–	–	–	–	–	–
NC1CCN(c2nc3c(cc2F)c(=O)c(C(=O)O)cn3-c2ccc(F)cc2)C1 (stereo not given)	0.39 µg/mL (≈ 1.01 µM)	0.05 µg/mL (≈ 0.129 µM)	0.5 µg/mL (≈ 1.29 µM)	0.1 µg/mL (≈ 0.259 µM)	0.1 µg/mL (≈ 0.259 µM)	0.1 µg/mL (≈ 0.259 µM)	0.1 µg/mL (≈ 0.259 µM)	0.05 µg/mL (≈ 0.129 µM)	0.2 µg/mL (≈ 0.518 µM)	0.2 µg/mL (≈ 0.518 µM)	0.1 µg/mL (≈ 0.259 µM)	1.6 mg/kg	18.2 mg/kg	0.06 µg/mL (≈ 0.155 µM)	0.5 mg/kg	0.1 µg/mL (≈ 0.259 µM)	7.4 mg/kg	–
CC1CN(c2nc3c(cc2F)c(=O)c(C(=O)O)cn3-c2ccc(F)cc2)CCN1 (stereo not given)	6.2 µg/mL (≈ 15.5 µM)	0.02 µg/mL (≈ 0.05 µM)	0.39 µg/mL (≈ 0.974 µM)	0.78 µg/mL (≈ 1.95 µM)	12.5 µg/mL (≈ 31.2 µM)	0.78 µg/mL (≈ 1.95 µM)	0.2 µg/mL (≈ 0.5 µM)	0.05 µg/mL (≈ 0.125 µM)	3.1 µg/mL (≈ 7.74 µM)	1.56 µg/mL (≈ 3.9 µM)	1.56 µg/mL (≈ 3.9 µM)	–	–	–	–	–	–	–
O=C(O)c1cn(-c2ccc(F)cc2)c2nc(N3CCC(O)C3)c(F)cc2c1=O (stereo not given)	1.56 µg/mL (≈ 4.03 µM)	0.1 µg/mL (≈ 0.258 µM)	0.05 µg/mL (≈ 0.129 µM)	0.2 µg/mL (≈ 0.516 µM)	0.39 µg/mL (≈ 1.01 µM)	0.05 µg/mL (≈ 0.129 µM)	0.39 µg/mL (≈ 1.01 µM)	0.39 µg/mL (≈ 1.01 µM)	0.78 µg/mL (≈ 2.01 µM)	3.1 µg/mL (≈ 8 µM)	3.1 µg/mL (≈ 8 µM)	–	–	–	–	–	–	–
CC1CN(c2nc3c(cc2F)c(=O)c(C(=O)O)cn3-c2ccc(F)cc2F)CCN1 (stereo not given)	3.1 µg/mL (≈ 7.41 µM)	0.2 µg/mL (≈ 0.478 µM)	0.2 µg/mL (≈ 0.478 µM)	0.78 µg/mL (≈ 1.86 µM)	3.1 µg/mL (≈ 7.41 µM)	0.39 µg/mL (≈ 0.932 µM)	0.39 µg/mL (≈ 0.932 µM)	0.1 µg/mL (≈ 0.239 µM)	1.56 µg/mL (≈ 3.73 µM)	1.56 µg/mL (≈ 3.73 µM)	1.56 µg/mL (≈ 3.73 µM)	–	–	–	–	–	–	MIC [19]: 0.1 µg/mL (≈ 0.239 µM); ED50 [20]: 1.4 mg/kg; ED50 [21]: 3.9 mg/kg
CN1CCN(c2cc3c(cc2F)c(=O)c(C(=O)O)cn3-c2ccc(F)cc2)CC1.Cl [DIFLOXACIN HYDROCHLORIDE]	1.56 µg/mL	0.1 µg/mL	0.2 µg/mL	0.39 µg/mL	0.78 µg/mL	0.2 µg/mL	0.78 µg/mL	0.2 µg/mL	1.56 µg/mL	1.56 µg/mL	0.78 µg/mL	–	–	–	–	–	–	–
CCn1cc(C(=O)O)c(=O)c2cc(F)c(N3CCNCC3)cc21 [NORFLOXACIN]	0.78 µg/mL (≈ 2.44 µM)	0.1 µg/mL (≈ 0.313 µM)	0.78 µg/mL (≈ 2.44 µM)	1.56 µg/mL (≈ 4.89 µM)	0.2 µg/mL (≈ 0.626 µM)	0.78 µg/mL (≈ 2.44 µM)	6.2 µg/mL (≈ 19.4 µM)	0.1 µg/mL (≈ 0.313 µM)	3.1 µg/mL (≈ 9.71 µM)	0.39 µg/mL (≈ 1.22 µM)	0.39 µg/mL (≈ 1.22 µM)	–	–	–	–	–	–	–
Cl.O=C(O)c1cn(-c2ccc(F)cc2)c2cc(N3CCNCC3)c(F)cc2c1=O [SARAFLOXACIN HYDROCHLORIDE]	1.56 µg/mL	0.02 µg/mL	0.2 µg/mL	0.39 µg/mL	0.2 µg/mL	0.2 µg/mL	0.2 µg/mL	0.05 µg/mL	0.78 µg/mL	0.39 µg/mL	0.39 µg/mL	6.5 mg/kg	21.4 mg/kg	0.12 µg/mL	1.6 mg/kg	0.39 µg/mL	1.6 mg/kg	MIC [19]: 0.05 µg/mL; ED50 [20]: 0.6 mg/kg; ED50 [21]: 4.3 mg/kg
